Test results reported in ChEMBL document CHEMBL4616723, “Discovery of Antibacterials That Inhibit Bacterial RNA Polymerase Interactions with Sigma Factors” (J Med Chem, 2020).
≈ marks a conversion by molar mass, not a printed value. Calls of active or inactive are those of the source. No cut-off for these calls is given here.

What was measured:
Escherichia coli = assay: Antibacterial activity against Escherichia coli ATCC 25922 after 20 hrs by CLSI based-broth microdilution method; format: functional; details: ATCC 25922, 20 h
[1] = tested on: Staphylococcus epidermidis; assay: Antibacterial activity against Staphylococcus epidermidis ATCC 12228 after 20 hrs by CLSI based-broth microdilution method; format: functional; details: ATCC 12228, 20 h
Enterobacter cloacae = assay: Antibacterial activity against Enterobacter cloacae ATCC 13047 after 20 hrs by CLSI based-broth microdilution method; format: functional; details: subsp. cloacae ATCC 13047, 20 h
Acinetobacter baumannii = assay: Antibacterial activity against Acinetobacter baumannii ATCC 19606 after 20 hrs by CLSI based-broth microdilution method; format: functional; details: ATCC 19606 = CIP 70.34 = JCM 6841, 20 h
Streptococcus agalactiae = assay: Antibacterial activity against Streptococcus agalactiae ATCC 12386 after 20 hrs by CLSI based-broth microdilution method; format: functional; details: ATCC 12386, 20 h
Staphylococcus aureus [2] = assay: Antibacterial activity against Staphylococcus aureus ATCC 29213 after 20 hrs by CLSI based-broth microdilution method; format: functional; details: ATCC 29213, 20 h
[3] = Inhibition of N-terminal SmBiT-fused Bacillus subtilis RNAP subunit beta' CH region expressed in Escherichia coli BL21(DE3)pLysS interaction with C- terminal LgBiT-fused Bacillus subtilis RNA polymerase sigma factor SigA expressed in Escherichia coli BL21(DE3)pLysS preincubated for 10 mins followed by RNA polymerase sigma factor SigA addition and measured after 10 mins by nano-glo luciferase assay
Method in brief: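 Split-luciferase complementation in PBS: N-SmBiT-CH (2.5 μM stock) mixed with compound at desired concentrations, 10 min at 37 °C. C-LgBiT-σA (2.5 μM stock) then added, another 10 min at 37 °C. Equal volume of Nano-Glo substrate added and luminescence read. No-drug control included. Run in triplicate with technical repeats.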

Pseudomonas aeruginosa = assay: Antibacterial activity against Pseudomonas aeruginosa ATCC 27853 after 20 hrs by CLSI based-broth microdilution method; format: functional; details: ATCC 27853, 20 h
Klebsiella pneumoniae = assay: Antibacterial activity against Klebsiella pneumoniae ATCC 700603 after 20 hrs by CLSI based-broth microdilution method; format: functional; details: ATCC 700603, 20 h
Staphylococcus aureus [4] = assay: Antibacterial activity against Staphylococcus aureus ATCC 25923 after 20 hrs by CLSI based-broth microdilution method; format: functional; details: ATCC 25923, 20 h
Streptococcus pyogenes = assay: Antibacterial activity against Streptococcus pyogenes ATCC 19615 after 20 hrs by CLSI based-broth microdilution method; format: functional; details: ATCC 19615, 20 h
Enterococcus faecalis = assay: Antibacterial activity against Enterococcus faecalis ATCC 19433 after 20 hrs by CLSI based-broth microdilution method; format: functional; details: ATCC 19433, 20 h
[5] = tested on: Staphylococcus saprophyticus; assay: Antibacterial activity against Staphylococcus saprophyticus ATCC 15305 after 20 hrs by CLSI based-broth microdilution method; format: functional; details: subsp. saprophyticus ATCC 15305, 20 h
[6] = Therapeutic index, ratio of CC50 for human A549 cells to MIC for Streptococcus pneumoniae ATCC 49619; format: toxicity; details: read-out: TI
[7] = Haemolytic activity in human erythrocytes at 0.1 to 10 ug/ml relative to control; format: ADME, cell-based, Erythrocyte; details: read-out: Activity
Method in brief: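 Human erythrocytes washed in 150 mM NaCl, resuspended in PBS pH 7.4 (2% blood); compound at final 0.1, 1 and 10 μg/mL (0.5% DMSO) for 45 min at 37 °C, n = 6; spun at 500g, 4 °C; supernatant absorbance read at 540 nm; 1% Triton X-100 as positive and PBS as negative control; % lysis calculated.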

Staphylococcus aureus [8] = assay: Effect on total RNA level in Staphylococcus aureus ATCC 29213 at 1/4 to 1/8 times MIC by fluorimetric method; format: functional
A549 = assay: Cytotoxicity against human A549 cells after 48 to 72 hrs by MTT assay; format: cell-based
Streptococcus pneumoniae [9] = assay: Antibacterial activity against Streptococcus pneumoniae ATCC 49619 after 16 to 20 hrs by CLSI based-broth microdilution method; format: functional
[10] = Therapeutic index, ratio of CC50 for human HepG2 cells to MIC for Streptococcus pneumoniae ATCC 49619; format: toxicity; details: read-out: TI
[11] = Inhibition of Escherichia coli RNAP/sigma-70 protein-protein interaction assessed as reduction in RNA synthesis preincubated for 10 mins followed by sigma-70/DNA template/AGU/ApU/alpha [32P]GTP addition and measured after 10 mins by phosphorimaging analysis
[12] = Apparent permeability across apical to basolateral membrane in human Caco2 cells at 10 ug/ml by LC-MS/MS analysis; format: ADME, cell-based; details: Caco-2
Method in brief: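 Caco-2 monolayers grown 21–28 days on Transwell polycarbonate membranes, TEER ≥165 Ω cm2; preincubated 20 min at 37 °C in transport buffer; apical-to-basolateral transport only, pH 7.4 on both sides; receiver sampled over time under sink conditions; concentrations measured by LC–MS/MS.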

HepG2 = assay: Cytotoxicity against human HepG2 cells after 48 to 72 hrs by MTT assay; format: cell-based
Streptococcus pneumoniae [13] = assay: Antibacterial activity against Streptococcus pneumoniae ATCC 49619 assessed as reduction in pneumolysin release at 0.25 to 0.5 times MIC incubated for 16 to 20 hrs by Western blot analysis; format: functional, organism-based
Method in brief: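 Overnight static culture in brain–heart infusion broth, with or without serially diluted compound; rifampicin and ceftriaxone controls at twofold dilutions from 2 to 0.002 μg/mL; untreated control. […] Western blot probed with rabbit polyclonal anti-pneumolysin (1:1000) and HRP anti-rabbit secondary, ECL chemiluminescence; band intensity normalized to untreated control.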

Streptococcus pneumoniae [14] = assay: Antibacterial activity against Streptococcus pneumoniae ATCC 49619 after 20 hrs by CLSI based-broth microdilution method; format: functional; details: ATCC 49619, 20 h

Structure (SMILES) | MIC (Escherichia coli) | MIC (Enterobacter cloacae) | MIC (Acinetobacter baumannii) | MIC (Pseudomonas aeruginosa) | MIC (Klebsiella pneumoniae) | MIC (Streptococcus pneumoniae [9]) | MIC (Streptococcus pneumoniae [14]) | further results
O=C(O)c1cccc(NCc2ccc(Sc3ccc(Cl)c(Cl)c3)c([N+](=O)[O-])c2)c1 | > 256 µg/mL | > 256 µg/mL | > 256 µg/mL | > 256 µg/mL | > 256 µg/mL |  |  | MIC [1]: 8 µg/mL (≈ 17.8 µM); MIC (Streptococcus agalactiae): 8 µg/mL (≈ 17.8 µM); MIC (Staphylococcus aureus [2]): 8 µg/mL (≈ 17.8 µM); IC50 [3]: 42.9 µM; MIC (Staphylococcus aureus [4]): 8 µg/mL (≈ 17.8 µM); MIC (Streptococcus pyogenes): 8 µg/mL (≈ 17.8 µM); MIC (Enterococcus faecalis): 8 µg/mL (≈ 17.8 µM); MIC [5]: 8 µg/mL (≈ 17.8 µM)
O=C(O)c1ccccc1C(=O)c1ccc(Sc2ccc(Cl)c(Cl)c2)c([N+](=O)[O-])c1 | > 256 µg/mL | > 256 µg/mL | > 256 µg/mL | > 256 µg/mL | > 256 µg/mL | 8 µg/mL (≈ 17.8 µM) |  | selectivity ratio [6]: 9; MIC [1]: 16 µg/mL (≈ 35.7 µM); hemolysis [7]: < 10%; MIC (Streptococcus agalactiae): 16 µg/mL (≈ 35.7 µM); MIC (Staphylococcus aureus [2]): 16 µg/mL (≈ 35.7 µM); MIC (Staphylococcus aureus [8]): > 256 µg/mL; CC50 (A549): 76.7 µM; selectivity ratio [10]: 7; IC50 [11]: 20.4 µM; Papp A→B at 10 ug/ml [12]: 35 ×10⁻⁶ cm/s; MIC (Staphylococcus aureus [4]): 16 µg/mL (≈ 35.7 µM); CC50 (HepG2): 63.8 µM; MIC (Streptococcus pyogenes): 16 µg/mL (≈ 35.7 µM); MIC (Enterococcus faecalis): 32 µg/mL (≈ 71.4 µM); MIC [5]: 32 µg/mL (≈ 71.4 µM)
CO/N=C(\C(=O)N[C@@H]1C(=O)N2C(C(=O)O)=C(CSc3nc(=O)c(O)nn3C)CS[C@H]12)c1csc(N)n1 |  |  |  |  |  |  |  | Activity (Streptococcus pneumoniae [13]): inactive
O=C(O)c1ccc(Br)c(NCc2ccc(Sc3ccc(Cl)c(Cl)c3)c([N+](=O)[O-])c2)c1 | > 256 µg/mL | > 256 µg/mL | > 256 µg/mL | > 256 µg/mL | > 256 µg/mL |  | 4 µg/mL (≈ 7.57 µM) | selectivity ratio [6]: 18; CC50 (A549): 67.7 µM; selectivity ratio [10]: 24; CC50 (HepG2): 92.6 µM
Nc1ccc(Sc2ccc(C(=O)c3ccccc3C(=O)O)cc2[N+](=O)[O-])cc1 | > 256 µg/mL | > 256 µg/mL | > 256 µg/mL | > 256 µg/mL | > 256 µg/mL | 128 µg/mL (≈ 325 µM) |  | 
Nc1ccccc1Sc1ccc(C(=O)Nc2ccc(C(=O)O)cc2)cc1[N+](=O)[O-] | > 256 µg/mL | > 256 µg/mL | > 256 µg/mL | > 256 µg/mL | > 256 µg/mL |  | 256 µg/mL (≈ 625 µM) | IC50 [3]: 97 µM
CC(C)(C)c1cccc(Nc2ccc(C(=O)c3ccccc3C(=O)O)cc2[N+](=O)[O-])c1 | > 256 µg/mL | > 256 µg/mL | > 256 µg/mL | > 256 µg/mL | > 256 µg/mL |  | 256 µg/mL (≈ 612 µM) | 
Nc1cccc(Sc2ccc(C(=O)c3ccccc3C(=O)O)cc2[N+](=O)[O-])c1 | > 256 µg/mL | > 256 µg/mL | > 256 µg/mL | > 256 µg/mL | > 256 µg/mL | 64 µg/mL (≈ 162 µM) |  | 
O=C(O)c1ccccc1C(=O)c1ccc(NCc2ccccc2)c([N+](=O)[O-])c1 | > 256 µg/mL | > 256 µg/mL | > 256 µg/mL | > 256 µg/mL | > 256 µg/mL |  | 256 µg/mL (≈ 680 µM) | 
